From ChEMBL document CHEMBL2203103, “Discovery of a novel series of benzimidazole derivatives as diacylglycerol acyltransferase inhibitors” (Bioorg Med Chem Lett, 2012)
Calls of active or inactive are those of the source. The calls are words filed in the database; no cut-off is given here.

Assays:
[1] = target: T1, Diacylglycerol O-acyltransferase 1 (Rattus norvegicus, UniProt Q9ERM3); test: (§1) Inhibition of DGAT in rat liver microsomes; set-up: species or system Microsome
T1 sequence (Q9ERM3 whole entry): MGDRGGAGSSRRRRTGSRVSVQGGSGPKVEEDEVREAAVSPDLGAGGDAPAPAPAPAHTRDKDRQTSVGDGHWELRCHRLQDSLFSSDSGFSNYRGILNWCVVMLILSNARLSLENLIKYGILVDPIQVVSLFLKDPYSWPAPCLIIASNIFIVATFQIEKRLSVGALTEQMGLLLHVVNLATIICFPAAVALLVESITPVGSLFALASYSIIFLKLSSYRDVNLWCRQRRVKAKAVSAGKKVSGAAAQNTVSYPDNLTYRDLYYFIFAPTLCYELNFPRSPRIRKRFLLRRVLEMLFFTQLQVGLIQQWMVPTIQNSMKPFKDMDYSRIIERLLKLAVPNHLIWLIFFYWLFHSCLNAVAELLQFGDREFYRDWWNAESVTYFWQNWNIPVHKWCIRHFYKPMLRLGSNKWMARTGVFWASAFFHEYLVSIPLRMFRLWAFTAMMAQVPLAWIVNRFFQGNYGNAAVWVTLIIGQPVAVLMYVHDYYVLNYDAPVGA
How it was run: (§2)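 DGAT activity was measured in microsomes prepared from rat liver, using a modified version of Coleman's method. IC₅₀ values were determined.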

[2] = target: T2, Diacylglycerol O-acyltransferase 1 (Rattus norvegicus) (UniProt Q9ERM3); test: as §1; conditions: Microsome; how it was run: as §2
T2 sequence (whole entry): T1 sequence (Q9ERM3 whole entry)

Mus musculus [3] = organism: Mus musculus; test: Antiobesity activity in high fat diet-induced obese mouse assessed as inhibition of body weight gain after 4 weeks (reference value: 49.9 +/- 1.24 g); type: functional
Mus musculus [4] = organism: Mus musculus; test: Antidyslipidemic activity in high fat diet-induced obese mouse assessed as decrease in blood LDL-cholesterol level (reference value: 119 +/- 14.3 mg/dl); type: functional
Mus musculus [5] = organism: Mus musculus; test: Antiobesity activity in high fat diet-induced obese mouse assessed as inhibition of body weight gain after 5 weeks (reference value: 52.9 +/- 1.20 g); type: functional
Mus musculus [6] = organism: Mus musculus; test: Antiobesity activity in high fat diet-induced obese mouse assessed as inhibition of body weight gain after 2 weeks (reference value: 37.8 +/- 3.55 g); type: functional
Mus musculus [7] = organism: Mus musculus; test: Antiobesity activity in high fat diet-induced obese mouse assessed as decrease in retroperitoneal fat (reference value: 1.41 +/- 0.29 %); type: functional; set-up: scale not given: the % may be the effect or the level left
How it was run: (§3)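 In 6-week-old male diet-induced obese mice, HFD-fed and individually housed (23 °C ± 3 °C, 12-h light–dark, food and water ad libitum), total and retroperitoneal fat were weighed after 5 weeks of treatment. Values are given as (tissue weight/body weight) × 100 and compared with normal-diet and untreated HFD groups.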

Mus musculus [8] = organism: Mus musculus; test: Antidyslipidemic activity in high fat diet-induced obese mouse assessed as increase in blood HDL-cholesterol level (reference value: 17.4 +/- 2.15 mg/dl); type: functional
Mus musculus [9] = organism: Mus musculus; test: Antiobesity activity in high fat diet-induced obese mouse assessed as decrease in abdominal and epididymal fat (reference value: 5.34 +/- […]); type: functional; set-up: scale not given: the % may be the effect or the level left
Mus musculus [10] = organism: Mus musculus; test: Antiobesity activity in high fat diet-induced obese mouse assessed as inhibition of body weight gain after 3 weeks (reference value: 45.9 +/- 2.29 g); type: functional
Mus musculus [11] = organism: Mus musculus; test: Antidyslipidemic activity in high fat diet-induced obese mouse assessed as decrease in total blood triglyceride level (reference value: 120 +/- 11.2 mg/dl); type: functional
Mus musculus [12] = organism: Mus musculus; test: Antiobesity activity in high fat diet-induced obese mouse assessed as inhibition of body weight gain after 1 week (reference value: 35.2 +/- 1.57 g); type: functional
Mus musculus [13] = organism: Mus musculus; test: Antiobesity activity in high fat diet-induced obese mouse assessed as decrease in total fat (reference value: 6.75 +/- 1.18 %); type: functional; set-up: scale not given: the % may be the effect or the level left; how it was run: as §3
Mus musculus [14] = organism: Mus musculus; test: Antidyslipidemic activity in high fat diet-induced obese mouse assessed as decrease in total blood cholesterol level (reference value: 160 +/- 13.9 mg/dl); type: functional
Mus musculus [15] = test: Antiobesity activity in high fat diet-induced obese mouse assessed as inhibition of body weight gain at 10 mg/kg after 5 weeks (reference value: 52.9 +/- 1.20 g); type: functional
Mus musculus [16] = test: Antiobesity activity in high fat diet-induced obese mouse assessed as inhibition of body weight gain at 10 mg/kg after 3 weeks (reference value: 45.9 +/- 2.29 g); type: functional
Mus musculus [17] = test: Antiobesity activity in high fat diet-induced obese mouse assessed as inhibition of body weight gain at 10 mg/kg after 2 weeks (reference value: 37.8 +/- 3.55 g); type: functional
Mus musculus [18] = test: Antiobesity activity in high fat diet-induced obese mouse assessed as inhibition of body weight gain at 10 mg/kg after 1 week (reference value: 35.2 +/- 1.57 g); type: functional
Mus musculus [19] = test: Antiobesity activity in high fat diet-induced obese mouse assessed as inhibition of body weight gain at 10 mg/kg after 4 weeks (reference value: 49.9 +/- 1.24 g); type: functional
[20] = target: T3, Diacylglycerol O-acyltransferase 1 (Homo sapiens) (UniProt O75907); test: Residual DGAT activity in human HepG2 cells using [14C]acetate as substrate assessed as formation of [14C]-triglyceride at 3 uM by chromatographic analysis relative to control
T3 sequence (whole entry): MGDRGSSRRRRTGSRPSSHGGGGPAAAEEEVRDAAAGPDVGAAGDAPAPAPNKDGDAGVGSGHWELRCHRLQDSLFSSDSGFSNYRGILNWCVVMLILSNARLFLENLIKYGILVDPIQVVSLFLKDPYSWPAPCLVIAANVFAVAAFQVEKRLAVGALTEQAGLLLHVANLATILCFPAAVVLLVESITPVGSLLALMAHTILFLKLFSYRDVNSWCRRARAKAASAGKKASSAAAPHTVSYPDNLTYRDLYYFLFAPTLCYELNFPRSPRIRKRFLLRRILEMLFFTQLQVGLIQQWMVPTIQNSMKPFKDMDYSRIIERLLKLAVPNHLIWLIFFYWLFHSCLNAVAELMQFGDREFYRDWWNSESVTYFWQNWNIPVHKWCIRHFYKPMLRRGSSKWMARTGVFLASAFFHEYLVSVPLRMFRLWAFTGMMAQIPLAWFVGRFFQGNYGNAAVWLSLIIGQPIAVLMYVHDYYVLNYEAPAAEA

[21] = target: T3, Diacylglycerol O-acyltransferase 1 (Homo sapiens); test: Residual DGAT activity in human HepG2 cells using [14C]glycerol as substrate assessed as formation of [14C]-triglyceride at 3 uM by chromatographic analysis relative to control
HepG2 = test: Cytotoxicity against human HepG2 cells assessed as cell viability after 48 hrs by MTT assay; type: cell-based; conditions: hepg2, 48 h
How it was run: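 HepG2 cells were kept in DMEM with 10% heat-inactivated FBS and 1% penicillin–streptomycin at 37 °C in 5% CO₂. Cells were seeded at 2 × 10⁴ per well, exposed to compound for 48 h, and viability was read by MTT as formazan absorbance at 560 nm.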

[22] = target: T3, Diacylglycerol O-acyltransferase 1 (Homo sapiens); test: Residual DGAT activity in human HepG2 cells using [14C]glycerol as substrate assessed as formation of [14C]-triglyceride at 10 uM by chromatographic analysis relative to control
[23] = target: T3, Diacylglycerol O-acyltransferase 1 (Homo sapiens); test: Residual DGAT activity in human HepG2 cells using [14C]acetate as substrate assessed as formation of [14C]-triglyceride at 10 uM by chromatographic analysis relative to control

O=C(NCc1ccco1)c1ccc2nc(COc3ccc(-c4ccccc4)cc3)[nH]c2c1
IC50 [1]: > 50 µM

O=C(NCc1cccs1)c1ccc2[nH]c(COc3ccc(C45CC6CC(CC(C6)C4)C5)cc3)nc2c1
IC50 [1]: > 50 µM

O=C(NCc1ccco1)c1ccc2nc(COc3ccccc3)[nH]c2c1
IC50 [1]: > 50 µM

COc1cc(O)c(CC=C(C)C)c(O)c1C(=O)/C=C/c1ccc(O)cc1
inhibition [2]: Active

CN(C)C(=O)c1ccc2nc(COc3ccc(C45CC6CC(CC(C6)C4)C5)cc3)[nH]c2c1
IC50 [1]: > 50 µM

Cc1ccc(CNC(=O)c2ccc3nc(COc4ccc(C56CC7CC(CC(C7)C5)C6)cc4)[nH]c3c2)o1
IC50 [1]: 11.4 µM

O=C(c1ccc2[nH]c(COc3ccc(C45CC6CC(CC(C6)C4)C5)cc3)nc2c1)N1CCCC1
IC50 [1]: 11.3 µM

O=C(O)c1ccc2[nH]c(COc3ccc(C45CC6CC(CC(C6)C4)C5)cc3)nc2c1
IC50 [1]: > 50 µM

O=C(NCc1ccccc1)c1ccc2nc(COc3ccc(C45CC6CC(CC(C6)C4)C5)cc3)[nH]c2c1
IC50 [1]: > 50 µM

O=C(NCc1ccccn1)c1ccc2[nH]c(COc3ccc(C45CC6CC(CC(C6)C4)C5)cc3)nc2c1
IC50 [1]: 20 µM

CC(C)c1cccc(C(C)C)c1NC(=O)c1ccc2nc(COc3ccc(C45CC6CC(CC(C6)C4)C5)cc3)[nH]c2c1
IC50 [1]: > 50 µM

CCCCCCCCCCC[C@@H](C[C@@H]1OC(=O)[C@H]1CCCCCC)OC(=O)[C@H](CC(C)C)NC=O [ORLISTAT]
Activity (Mus musculus [3]): 40 g
Activity (Mus musculus [4]): 20.5 mg/dL
Activity (Mus musculus [5]): 41.2 g
Activity (Mus musculus [6]): 37.4 g
Activity (Mus musculus [7]): 0.75%
Activity (Mus musculus [8]): 30.3 mg/dL
Activity (Mus musculus [9]): 2.45%
Activity (Mus musculus [10]): 39.1 g
Activity (Mus musculus [11]): 40.8 mg/dL
Activity (Mus musculus [12]): 33.6 g
Activity (Mus musculus [13]): 3.2%
Activity (Mus musculus [14]): 53.8 mg/dL

CC1(C)Oc2ncnc(N)c2N=C1c1ccc([C@H]2CC[C@H](CC(=O)O)CC2)cc1
IC50 [1]: 3.1 µM

O=C(NC[C@@H]1CCCO1)c1ccc2nc(COc3ccc(C45CC6CC(CC(C6)C4)C5)cc3)[nH]c2c1
IC50 [1]: 9.5 µM

NC(=O)c1ccc2nc(COc3ccc(C45CC6CC(CC(C6)C4)C5)cc3)[nH]c2c1
IC50 [1]: > 50 µM

O=C(NC[C@H]1CCCO1)c1ccc2nc(COc3ccc(C45CC6CC(CC(C6)C4)C5)cc3)[nH]c2c1
IC50 [1]: 8.7 µM

O=C(NCc1ccco1)c1ccc2[nH]c(COc3ccc(C45CC6CC(CC(C6)C4)C5)cc3)nc2c1
Activity (Mus musculus [4]): 43.6 mg/dL
Activity (Mus musculus [15]): 43.2 g
IC50 [1]: 4.4 µM
Activity (Mus musculus [16]): 40.8 g
Activity (Mus musculus [7]): 0.94%
Activity (Mus musculus [8]): 21.2 mg/dL
Activity (Mus musculus [9]): 3.16%
Activity (Mus musculus [17]): 38.9 g
Activity (Mus musculus [18]): 35.1 g
Activity (Mus musculus [19]): 42.3 g
residual activity [20]: 80.9%
Activity (Mus musculus [11]): 41.8 mg/dL
residual activity [21]: 69.5%
Activity (HepG2): > 50 µM
residual activity [22]: 45%
Activity (Mus musculus [13]): 4.1%
Activity (Mus musculus [14]): 73.2 mg/dL
residual activity [23]: 53%

Cc1ccoc1CNC(=O)c1ccc2nc(COc3ccc(C45CC6CC(CC(C6)C4)C5)cc3)[nH]c2c1
IC50 [1]: 25.4 µM

CC(C)NC(=O)c1ccc2nc(COc3ccc(C45CC6CC(CC(C6)C4)C5)cc3)[nH]c2c1
IC50 [1]: 20 µM

O=C(c1ccc2[nH]c(COc3ccc(C45CC6CC(CC(C6)C4)C5)cc3)nc2c1)N1CCCCC1
IC50 [1]: 27.5 µM

COC(=O)c1ccc2[nH]c(COc3ccc(C45CC6CC(CC(C6)C4)C5)cc3)nc2c1
IC50 [1]: 23 µM

CC(C)(C)c1ccc(OCc2nc3cc(C(=O)NCc4ccco4)ccc3[nH]2)cc1
IC50 [1]: 9 µM

O=C(Nc1ccccc1)c1ccc2[nH]c(COc3ccc(C45CC6CC(CC(C6)C4)C5)cc3)nc2c1
IC50 [1]: > 50 µM
